# Compound activity from PubChem.
# Hits are enriched below; roughly 2.6% of the tested compounds scored in any of these assays.
# CASP6 VEID inh: human caspase-6 inhibitors, primary screen, biochemical, VEID-R110 fluorescence, single point, set 2 | purified caspase-6, Z-VEID-R110 cleavage fluorescence | inhibition, % at 12.5 µM | 350,000 tested, 0.53% active;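 active = mean inhibition across replicates at least about 35%, with every replicate also reaching that limit, limit read from the data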;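 also: 0% = median of neutral control wells and 100% = no fluorescence left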
# Target sequence (P55212 24-179 limits assumed): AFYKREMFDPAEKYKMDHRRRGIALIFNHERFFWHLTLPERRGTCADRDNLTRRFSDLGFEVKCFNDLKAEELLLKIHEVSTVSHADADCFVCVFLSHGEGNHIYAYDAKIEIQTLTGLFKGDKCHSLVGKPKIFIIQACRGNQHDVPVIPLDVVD
# Target sequence (P55212 194-293 limits assumed): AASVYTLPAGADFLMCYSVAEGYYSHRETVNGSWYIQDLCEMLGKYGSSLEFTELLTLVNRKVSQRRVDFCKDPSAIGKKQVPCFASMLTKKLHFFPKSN
# UCH37 inh: inhibitors of human UCH37 deubiquitinase, primary screen, biochemical, Ub-AMC cleavage, fluorescence; Ubiquitin carboxyl-terminal hydrolase isozyme L5 (Homo sapiens), Q9Y5K5; purified proteasome/UCH37; AID 588478, 2011; inhibition, % (no concentration beside the values); 330,000 tested, 0.33% active;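 active = mean inhibition over replicate wells above about 20%, limit read from the data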;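 also: 0% = compound-free wells with enzyme and 100% = wells lacking proteasome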
#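 Material: human UCH37 enzyme supplied as purified proteasome complex / Amount: 0.15 nM proteasome as dispensed / Buffer or medium: pH 7.4 Tris-HCl (50 mM) with ovalbumin, ATP-MgCl2, DTT / Times: preincubation 30 min, reaction 25 min, room temperature / Technique: AMC fluorescence from Ub-AMC cleavage, excitation 355 nm, emission 460 nm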
# FGF22 binding: binders of human FGF22 protein, primary screen, FGF22 synaptogenesis inhibitor project, biophysical, thermal shift, single point. 340,000 tested, 1.5% active. Fibroblast growth factor 22 (Homo sapiens), Q9HCT0. recombinant FGF22 thermal shift, SYPRO orange fluorescence; percent of sucrose octasulfate shift, DMSO zero. activity (Tm shift, normalised), % at 9.99 µM;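 active = mean Tm shift, scaled 0 neutral to 100 positive control, at about 1.3% or above, every replicate too, limit read from the data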
# Target sequence (Q9HCT0 whole entry, looked up): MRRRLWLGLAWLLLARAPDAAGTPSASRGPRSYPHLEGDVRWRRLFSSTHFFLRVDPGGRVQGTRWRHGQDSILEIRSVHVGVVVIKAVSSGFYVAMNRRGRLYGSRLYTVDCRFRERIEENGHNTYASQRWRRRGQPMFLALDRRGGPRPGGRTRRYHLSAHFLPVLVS
# SIRT5 block: SIRT5 desuccinylase inhibitors, primary screen, biochemical, fluorescence imaging, single point, set 5. NAD-dependent protein deacylase sirtuin-5, mitochondrial (Homo sapiens), Q9NXA8. Purified SirT5, succinyl-peptide AMC, trypsin-coupled fluorescence. inhibition, % at 15 µM. 330,000 tested, 1.1% active; in the data active = inhibition above about 15%
# NSD2 HMT inh: NSD2 histone methyltransferase inhibitors, primary screen, biochemical, AlphaScreen, single concentration, set 2. Histone-lysine N-methyltransferase NSD2 (Homo sapiens), O96028. NSD2 peptide methylation, 120 min. inhibition, % at 12.5 µM. 310,000 tested, 0.54% active. AID 743445, 2014; in the data active = inhibition above about 50%
# Alpha artifact: AlphaScreen signal interference with preloaded methylated product, dose response, artefact control for NSD2 inhibitor project, biochemical, cherry-picked samples | shares compounds with NSD2 HMT inh | AlphaScreen artifact counterscreen, preloaded methylated H4 peptide | AC35, µM (highest dose often 10 µM), for inactives: top-dose activity change, negative = signal loss | 1,500 tested, 9.4% active | AID 1053174, 2014; call rule not given here
# The depositor's hits bear a star; i = inactive; / = no result given.
SMILES,CASP6 VEID inh,UCH37 inh,FGF22 binding,SIRT5 block,NSD2 HMT inh,Alpha artifact
Cc1ccc(S(=O)(=O)N2CCOCC2)cc1NC(=O)CSc1ccccn1,0,2,0,2,52*,-2%
Nc1c(/C=C2\C=Nc3ccccc32)c(=O)nc2sc(CC(=O)N3CCOCC3)nn12,4,9,0,3,8,/
O=c1c2ccccc2nc(COc2ccccc2)n1/N=C/c1ccc(O)c(O)c1,14,/,0,-3,65*,-13%
CCC(=O)Nc1ccc2c(c1)OC[C@@H](C)N(Cc1cccc(F)c1)C[C@@H](C)[C@H](OC)CN(C)C2=O,0,/,0,3,/,/
Nc1c2c(=O)oc(-c3ccccc3)cc2nn1-c1ccccc1,/,-26,/,/,126*,-9%
O=C(CC1(O)C(=O)Nc2cc(Cl)cc(Cl)c21)c1ccncc1 (stereo not given),/,4,/,/,97*,5%
Cc1c(Cc2ccccc2)c(=O)oc2c(O)c(O)ccc12,17,3,/,-4,61*,-12%
CC(OC(=O)CNC(=O)c1ccccc1)C(=O)Nc1ccc(S(=O)(=O)N2CCOCC2)cc1 (stereo not given),-2,-2,0,-6,-1,/
S=c1[nH]nc(COc2ccccc2)n1N=Cc1ccccn1,/,5,/,/,/,/
C[C@@H]1CCCCO[C@@H](CN(C)C(=O)CCCN(C)C)[C@H](C)CN([C@H](C)CO)C(=O)c2cc(N(C)C)ccc2O1,0,/,-1,-1,/,/
CCN(CC)Cc1c(O)c(Cl)cc2c(C)cc(=O)oc12,24,i,1,/,112*,-5%
O=[N+]([O-])c1ccc(N(CC(O)CN2CCCCC2)S(=O)(=O)c2ccccc2)cc1 (stereo not given),-4,2,0,-1,68*,-1%
C/C(C/C(C)=C1/SC(=S)NC1=O)=C1\SC(=S)NC1=O,/,9,/,49*,132*,-15%
CC1=NN(c2ccccc2)C(=O)/C1=C/N(C)C,3,6,0,2,71*,-6%
COCC(C)OC(=O)/C(C#N)=C\c1coc2ccc(C)cc2c1=O (stereo not given),-1,/,0,3,50*,-4%
C/C=C/c1ccc2c(c1)O[C@@H](CN(C)C(=O)Cc1ccncc1)[C@H](C)CN([C@@H](C)CO)S2(=O)=O,0,/,0,2,/,/
CCNCCC(CCC(C)C)c1ccc2c(c1)OCO2 (stereo not given),-1,4,0,/,57*,-3%
COc1cc(CCNC2=CC(=O)c3ncccc3C2=O)ccc1O,91*,/,0,9,128*,-3%
C[C@H]1CN([C@@H](C)CO)C(=O)c2cccc(NC(=O)c3cnccn3)c2O[C@@H]1CN(C)S(=O)(=O)c1cccs1,0,/,0,0,/,/
Nc1cc(=O)[nH]c(SCC(=O)Nc2ccc(Cl)c(Cl)c2)n1,/,7,/,/,116*,0%
CNC(=O)C1=C[C@H](c2ccc(C(=O)OC)cc2)C[C@H](OCCCCO)O1,4,/,0,0,/,/
CCOC(=O)c1cc(S(=O)(=O)Nc2ccc(OC)cc2OC)cn1C,-2,1,0,-3,56*,-4%
COc1ccc(S(=O)(=O)Nc2ccc3c(c2)CC(=O)N([C@@H](C)CO)C[C@@H](C)[C@H](CN(C)S(C)(=O)=O)O3)cc1,-3,/,0,2,/,/
CCCCN(C(=O)c1cccc(S(=O)(=O)N2CCCC2)c1)c1c(N)n(CCC)c(=O)[nH]c1=O,2,2,0,0,0,/
CC(=O)Nc1ccc(S(=O)(=O)/N=C2/NC(=O)/C(=C\c3ccco3)S2)cc1,65*,8,0,15*,55*,-7%
SMILES,CASP6 VEID inh,UCH37 inh,FGF22 binding,SIRT5 block,NSD2 HMT inh,Alpha artifact
COc1ccccc1CNC(=O)C(NC(=O)Nc1ccccc1)C(C)C (stereo not given),-2,2,0,-8,106*,-4%
O=C(NN=Cc1ccccn1)C1c2ccccc2Oc2ccccc21,/,1,/,/,/,/
CC1(C)Cc2c(c(-c3ccco3)[nH]c(=O)c2C#N)CO1,/,-8,/,/,58*,0%
CNCCCOc1cccc(Oc2ccccc2)c1,1,5,1,2,127*,0%
O=C(C[n+]1ccc(Cc2ccccc2)cc1)Nc1ccc([N+](=O)[O-])cc1Cl,/,/,0,-2,15,/
CCN(CC)CCCNc1cc(C(F)(F)F)c(C#N)c2nc3ccccc3n12,-17,-267,0,-10,56*,-3%
N#Cc1c(Cl)nc2c(c1C#N)CCCC2,0,2,0,0,61*,1%
O=C1c2cccc(Cl)c2C(=O)c2c1cccc2N1CCCC1,/,7,/,/,74*,1.1µM*
N#CC(C#N)=Cc1cccn1-c1ccc(C(=O)O)cc1,71*,/,0,4,100*,-8%
Cc1cc(C)cc(-n2c(C)nc3cc(C(=O)O)ccc32)c1,-5,5,0,-1,73*,-1%
Oc1cccc(C=NNc2cc(N3CCCC3)nc(N3CCCC3)n2)c1,/,-1,/,/,/,/
CC(C)CC#Cc1ccc2c(c1)O[C@H](CN(C)C(=O)C1CCC1)[C@H](C)CN([C@@H](C)CO)S2(=O)=O,0,/,0,7,/,/
CC1Cc2ccccc2N1C(=O)COc1cccc(-n2cnnn2)c1 (stereo not given),/,0,/,/,130*,-2%
O=C(/C=C/c1ccc(OCCCF)cc1)N1CCN(Cc2ccccc2)CC1,-4,2,0,2,70*,-2%
COc1ccc(S(=O)(=O)N2CCC(C(=O)NCc3ccncc3)CC2)cc1Cl,-2,1,0,-4,-2,/
O=C(NN=Cc1cccc([N+](=O)[O-])c1)c1cnccn1,/,6,/,/,/,/
Cc1cccc(C(=O)OCC(=O)N2c3ccccc3CC2C)c1C (stereo not given),3,/,0,/,-1,/
COC(=O)N(C)C[C@@H]1OCc2ccccc2-c2c(n(C)c3ccccc23)C(=O)N([C@H](C)CO)C[C@@H]1C,2,/,0,1,/,/
CC(=O)Nc1ccc(S(=O)(=O)NCCSCc2ccc(Cl)cc2Cl)cc1,/,0,/,/,50*,0%
Cc1ccc(NS(=O)(=O)c2cc(NC(=O)C(C)Oc3ccccc3)ccc2C)c(C)c1 (stereo not given),/,2,/,/,0,/
CC1NC(=O)NC1CCCCCC(=O)Nc1ccc(F)cc1 (stereo not given),-3,2,0,-4,103*,1.9µM*
CC(=O)c1c(C)[nH]c(C(=O)Nc2ccc(C)cc2Br)c1C,2,1,0,-4,72*,-5%
